Data taken from ChEMBL document CHEMBL1128448, “Synthesis and antifungal activity of new azole derivatives containing an N-acylmorpholine ring” (1995).
Converted amounts (≈) assume the structure as drawn.

How the values were obtained:
Format in all cases: functional
Candida albicans [1] = assay: In vivo evaluation of minimum inhibitory concentration against Candida albicans 406
Method in brief: (§1)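 Broth macrodilution MIC following NCCLS M27-P, in RPMI-1640 buffered with 0.165 M MOPS. Fluconazole was dissolved in water and other drugs in DMSO. C. parapsilosis ATCC 22019 served as the reference strain in every run. MIC was the lowest concentration giving turbidity at or below the 80% inhibition standard.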

Candida albicans [2] = assay: In vivo evaluation of minimum inhibitory concentration against Candida albicans 60; method in brief: as §1
Candida tropicalis [3] = assay: In vivo Evaluation of minimum inhibitory concentration against Candida tropicalis 2.11
Method in brief: (§2)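 Stocks are 800 μg/mL in 50% ethanol. Each plate gets 10 μL of inoculum at 10^5 cfu/mL. Incubation at 25 °C, 48 h for yeasts and 120 h for dermatophytes and molds. Organisms are ATCC strains or clinical isolates.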

Kluyveromyces marxianus [4] = assay: In vivo Evaluation of minimum inhibitory concentration against Candida pseudotropicalis 13; conditions: Kluyveromyces marxianus; read-out: MIC; method in brief: as §2
Nannizzia gypsea = assay: In vitro evaluation of minimum inhibitory concentration against Microsporum gypseum 22; conditions: Nannizzia gypsea; read-out: MIC; method in brief: as §2
Rattus norvegicus [5] = assay: In vivo evaluation of antifungal activity against vaginal candidosis in rat at dose 0.1 mg/kg on 10th day
Method in brief: (§3)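 Groups of 10 female Wistar rats given estradiol 25 mg/kg sc on day -5, then vaginally inoculated with C. albicans on day 0. Infection is confirmed by culture of day-3 swabs. Compound is dosed orally once daily on days 3–5; controls get vehicle. Cure is scored by culture of vaginal swabs taken on days 10 and 15.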

Rattus norvegicus [6] = assay: In vivo evaluation of antifungal activity against vaginal candidosis in rat at dose 0.1 mg/kg on 15th day; method in brief: as §3
Rattus norvegicus [7] = assay: In vivo evaluation of antifungal activity against vaginal candidosis in rat at dose 0.25 mg/kg on 10th day
Method in brief: (§4)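 Groups of 10 female Wistar rats given estradiol 25 mg/kg sc on day -5, infected intravaginally with C. albicans by sterile swab on day 0; infection confirmed on day 3 by swab culture (TSB, then Sabouraud agar). Oral dosing once daily on days 3, 4, 5; vehicle controls. Vaginal swabs cultured on days 10 and 15; read-out % cured (culture-negative).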

Rhodotorula mucilaginosa [8] = assay: In vivo Evaluation of minimum inhibitory concentration against Rhodotorula rubra 16; conditions: in the assay text read “In vitro” for “In vivo”; method in brief: as §2
Nakaseomyces glabratus [9] = assay: In vivo Evaluation of minimum inhibitory concentration against Torulopsis glabrata 78; conditions: in the assay text read “In vitro” for “In vivo”; method in brief: as §2
Candida parapsilosis = assay: Evaluation of In vitro antifungal activity against Candida parapsilosis 2.07 by broth macro dilution method; conditions: Lodderomyces parapsilosis
Method in brief: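 Yeast MIC and MFC by broth macrodilution per NCCLS M27-P in RPMI-1640 buffered with 0.165 M MOPS. Fluconazole in sterile water, other drugs in DMSO. C. parapsilosis ATCC 22019 is the reference strain in each run. MIC is the lowest concentration with turbidity ≤ the 80% inhibition standard. For MFC, 0.04 mL from clear tubes is plated on Sabouraud agar; MFC is the lowest concentration giving ≤1 colony.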

Candida albicans [10] = assay: […] Evaluation of minimum inhibitory concentration against Candida albicans 406; method in brief: as §2
Candida albicans [11] = assay: […] Evaluation of minimum inhibitory concentration against Candida albicans 60; method in brief: as §2
Candida tropicalis [12] = assay: In vitro evaluation of minimum inhibitory concentration against Candida tropicalis 2.11; conditions: Candida tropicalis; read-out: MIC; method in brief: as §2
Mus sp. [13] = assay: In vivo evaluation of % survival rate after peroral administration on 3rd day at dose 2.5 mg/kg; conditions: Mus sp., po
Mus musculus [14] = assay: In vivo evaluation of % survival rate after peroral administration on 3rd day at dose 20 mg/kg; conditions: route oral
Mus musculus [15] = assay: In vivo evaluation of % survival rate after peroral administration on 3rd day at dose 5 mg/kg; conditions: route oral
Mus musculus [16] = assay: In vivo evaluation of % survival rate after peroral administration on 5th day at dose 10 mg/kg; conditions: route oral
Mus sp. [17] = assay: In vivo evaluation of % survival rate after peroral administration on 5th day at dose 2.5 mg/kg; conditions: Mus sp., po
Mus musculus [18] = assay: In vivo evaluation of % survival rate after peroral administration on 5th day at dose 20 mg/kg; conditions: route oral
Mus musculus [19] = assay: In vivo evaluation of % survival rate after peroral administration on 5th day at dose 5 mg/kg; conditions: route oral
Mus musculus [20] = assay: In vivo evaluation of % survival rate after peroral administration on 7th day at dose 10 mg/kg; conditions: route oral
Mus sp. [21] = assay: In vivo evaluation of % survival rate after peroral administration on 7th day at dose 2.5 mg/kg; conditions: Mus sp., po
Mus musculus [22] = assay: In vivo evaluation of % survival rate after peroral administration on 7th day at dose 20 mg/kg; conditions: route oral
Mus musculus [23] = assay: In vivo evaluation of % survival rate after peroral administration on 9th day at dose 10 mg/kg; conditions: route oral
Mus sp. [24] = assay: In vivo evaluation of % survival rate after peroral administration on 9th day at dose 2.5 mg/kg; conditions: Mus sp., po
Mus musculus [25] = assay: In vivo evaluation of % survival rate after peroral administration on 9th day at dose 20 mg/kg; conditions: route oral
Mus musculus [26] = assay: In vivo evaluation of % survival rate after peroral administration on 9th day at dose 5 mg/kg; conditions: route oral
Rattus norvegicus [27] = assay: In vivo evaluation of antifungal activity against vaginal candidosis in rat at dose 0.5 mg/kg on 10th day
Method in brief: (§5)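 Female Wistar rats, 10 per group, received estradiol 25 mg/kg sc on day -5. On day 0 they were infected intravaginally with C. albicans by sterile swab. Infection was confirmed on day 3 by culturing the swab in TSB and then on Sabouraud agar. Oral dosing was once daily on days 3, 4 and 5; controls got vehicle only. Vaginal swabs taken on days 10 and 15 were cultured and read the next day.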

Rattus norvegicus [28] = assay: In vivo evaluation of antifungal activity against vaginal candidosis in rat at dose 0.5 mg/kg on 15th day; method in brief: as §5
Rattus norvegicus [29] = assay: In vivo evaluation of antifungal activity in against vaginal candidosis in rat at dose 0.25 mg/kg on 10th day; method in brief: as §4
Nakaseomyces glabratus [30] = assay: In vitro evaluation of minimum inhibitory concentration against Torulopsis glabrata 78; conditions: Nakaseomyces glabratus; read-out: MIC; method in brief: as §2
Rhodotorula mucilaginosa [31] = assay: In vitro evaluation of minimum inhibitory concentration against Rhodotorula rubra 16; conditions: Rhodotorula mucilaginosa; read-out: MIC; method in brief: as §2
Kluyveromyces marxianus [32] = assay: In vitro evaluation of minimum inhibitory concentration against Candida pseudotropicalis 13; conditions: Kluyveromyces marxianus; read-out: MIC; method in brief: as §2
Mus musculus [33] = assay: In vivo evaluation of % survival rate after peroral administration on 3rd day at dose 10 mg/kg; conditions: route oral
Mus musculus [34] = assay: In vivo evaluation of % survival rate after peroral administration on 7th day at dose 5 mg/kg; conditions: route oral

C[C@H]1N(C(=O)c2ccc(C(F)(F)F)cc2)C[C@H](O)O[C@@]1(Cn1cncn1)c1ccc(F)cc1F (stereo in doubt; (-)-39a)
MIC (Candida albicans [1]): 1.25 mg/L (≈ 2.59 µM) | MIC (Candida albicans [2]): 2.5 mg/L (≈ 5.18 µM) | MIC (Candida tropicalis [3]): 40 mg/L (≈ 82.9 µM) | MIC (Kluyveromyces marxianus [4]): 20 mg/L (≈ 41.5 µM) | MIC (Nannizzia gypsea): 80 mg/L (≈ 166 µM) | Cure rate (Rattus norvegicus [5]): 30% | Cure rate (Rattus norvegicus [6]): 50% | Cure rate (Rattus norvegicus [7]): 95% | MIC (Rhodotorula mucilaginosa [8]): > 80 mg/L | MIC (Nakaseomyces glabratus [9]): > 80 mg/L | MFC (Candida parapsilosis): > 64 mg/L | MIC (Candida parapsilosis): 4 mg/L (≈ 8.29 µM)

OC(Cn1cncn1)(Cn1cncn1)c1ccc(F)cc1F [FLUCONAZOLE]
MIC (Candida albicans [10]): 2.5 mg/L (≈ 8.16 µM) | MIC (Candida albicans [11]): 2.5 mg/L (≈ 8.16 µM) | MIC (Candida tropicalis [12]): 80 mg/L (≈ 261 µM) | survival at 2.5 mg/kg (Mus sp. [13]): 100% | survival at 20 mg/kg (Mus musculus [14]): 100% | survival at 5 mg/kg (Mus musculus [15]): 100% | survival at 10 mg/kg (Mus musculus [16]): 100% | survival at 2.5 mg/kg (Mus sp. [17]): 100% | survival at 20 mg/kg (Mus musculus [18]): 100% | survival at 5 mg/kg (Mus musculus [19]): 100% | survival at 10 mg/kg (Mus musculus [20]): 80% | survival at 2.5 mg/kg (Mus sp. [21]): 95% | survival at 20 mg/kg (Mus musculus [22]): 98% | survival at 10 mg/kg (Mus musculus [23]): 60% | survival at 2.5 mg/kg (Mus sp. [24]): 70% | survival at 20 mg/kg (Mus musculus [25]): 75% | survival at 5 mg/kg (Mus musculus [26]): 40% | MIC (Nannizzia gypsea): > 80 mg/L | Cure rate (Rattus norvegicus [27]): 20% | Cure rate (Rattus norvegicus [28]): 20% | Cure rate (Rattus norvegicus [29]): 10% | MIC (Nakaseomyces glabratus [30]): > 80 mg/L | MIC (Rhodotorula mucilaginosa [31]): > 80 mg/L | MIC (Kluyveromyces marxianus [32]): 80 mg/L (≈ 261 µM) | MFC (Candida parapsilosis): > 64 mg/L | MIC (Candida parapsilosis): 1 mg/L (≈ 3.27 µM) | survival at 10 mg/kg (Mus musculus [33]): 100% | survival at 5 mg/kg (Mus musculus [34]): 90%
